“And” between values parts separate entries of the source, which are not always exact repeats. Equal entries are not always repeated.
Key:
Format in all cases: ADME, organism-based
[1] = test system: Mus musculus; test: The biodistribution time for [131 I ]L-HML-NGA radioactivity after concomitant administration of [131 I ]L-HML-NGA and [125 I ]MPH-NGA in mice. It is expressed as percent injected dose per neck.; details: in vivo
Summary of the method: (§1)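 Six-week-old male ddY mice were given one i.v. co-injection of a 131I/125I-labelled NGA pair, each diluted to 90 µg/mL protein in 0.1 M PBS pH 6.0 and mixed 1:1, giving 9 µg of each radioiodinated NGA per mouse. Groups of five were killed at 5, 15, 30 min, 1 h and 3 h. Organs were weighed and counted in a well counter. Values are % ID per organ, blood as % ID/g, mean (SD).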

[2] = Cumulative radioactivity exerted by [131 I ]L-HML-NGA in the feces at 24 hour postinjection of [131 I ]L-HML-NGA and [125 I ]MIH-NGA.; details: in vivo
Summary of the method: (§2)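 Mice received one i.v. co-injection of the dual-isotope NGA mixture, 9 µg of each radioiodinated protein, and were housed in metabolic cages for 24 h. Cumulative urine and feces were collected and counted. Values are % injected dose, mean (SD) of five animals, with a Student's paired t-test between the two co-administered conjugates.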

[3] = test system: Mus musculus; test: Biodistribution time for compound radioactivity after concomitant administration of compound and [125 I ]MIH-NGA in mice was expressed as % injected dose per liver after 15 min; details: in vivo, 0.25 h; summary of the method: as §1
[4] = test system: Mus musculus; test: The biodistribution time for [131 I ]L-HML-NGA radioactivity after concomitant administration of [131 I ]L-HML-NGA and [125 I ]L-HML-IT-NGA in mice. It is expressed as percent injected dose per intestine.; details: in vivo; summary of the method: as §1
[5] = test system: Mus musculus; test: The biodistribution time for [131 I ]L-HML-NGA radioactivity after concomitant administration of [131 I ]L-HML-NGA and [125 I ]MPH-NGA in mice. It is expressed as percent injected dose per stomach.; details: in vivo; summary of the method: as §1
[6] = species: Homo sapiens; test: The percent protein-bound radioactivity in NGAfractions following incubation of radioiodinated [131 I ]L-HML-NGA in human serum after 1 hour
Summary of the method: (§3)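 Conjugates were diluted to 0.5 mg/mL in 0.1 M PBS pH 6.0, and 20 µL was added to 230 µL of freshly prepared human serum. Samples were incubated at 37 °C and taken at 1, 3, 6 or 24 h. Protein-bound fraction (Rf 0) was separated from small metabolites (Rf 0.6-0.9) by paper chromatography in methanol-water 4:1. Protein-bound radioactivity was divided by the initial radiochemical purity. Values are mean (SD).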

[7] = species: Homo sapiens; test: The percent protein-bound radioactivity in NGAfractions following incubation of radioiodinated [131 I ]L-HML-NGA in human serum after 6 hours; details: in vivo; summary of the method: as §3
[8] = test system: Mus musculus; test: The biodistribution time for [131 I ]L-HML-NGA radioactivity after concomitant administration of [131 I ]L-HML-NGA and [125 I ]L-HML-IT-NGA in mice. It is expressed as percent injected dose per gram of blood tissue.; details: in vivo; summary of the method: as §1
[9] = test system: Mus musculus; test: The biodistribution time for [131 I ]L-HML-NGA radioactivity after concomitant administration of [131 I ]L-HML-NGA and [125 I ]MIH-NGA in mice. It is expressed as percent injected dose per stomach.; details: in vivo; summary of the method: as §1
[10] = test system: Mus musculus; test: The biodistribution time for [131 I ]L-HML-NGA radioactivity after concomitant administration of [131 I ]L-HML-NGA and [125 I ]MIH-NGA in mice. It is expressed as percent injected dose per gram of blood tissue.; details: in vivo; summary of the method: as §1
[11] = test system: Mus musculus; test: The biodistribution time for [131 I ]L-HML-NGA radioactivity after concomitant administration of [131 I ]L-HML-NGA and [125 I ]L-HML-IT-NGA in mice. It is expressed as percent injected dose per gram of blood tissue. Values are mean(SD) of five anim; details: in vivo; summary of the method: as §1
[12] = test system: Mus musculus; test: The biodistribution time for [131 I ]L-HML-NGA radioactivity after concomitant administration of [131 I ]L-HML-NGA and [125 I ]L-HML-IT-NGA in mice. It is expressed as percent injected dose per stomach.; details: in vivo; summary of the method: as §1
[13] = test system: Mus musculus; test: The biodistribution time for [131 I ]L-HML-NGA radioactivity after concomitant administration of [131 I ]L-HML-NGA and [125 I ]L-HML-IT-NGA in mice. It is expressed as percent injected dose per liver; details: in vivo; summary of the method: as §1
[14] = test system: Mus musculus; test: The biodistribution time for [131 I ]L-HML-NGA radioactivity after concomitant administration of [131 I ]L-HML-NGA and [125 I ]MPH-NGA in mice. It is expressed as percent injected dose per liver. Ent after 1 hour; details: in vivo; summary of the method: as §1
[15] = test system: Mus musculus; test: The biodistribution time for [131 I ]L-HML-NGA radioactivity after concomitant administration of [131 I ]L-HML-NGA and [125 I ]MPH-NGA in mice. It is expressed as percent injected dose per gram of blood tissue.; details: in vivo; summary of the method: as §1
[16] = species: Homo sapiens; test: The percent protein-bound radioactivity in NGAfractions following incubation of radioiodinated [131 I ]L-HML-NGA in human serum after 24 hours; summary of the method: as §3
[17] = Cumulative radioactivity exerted by [131 I ]L-HML-NGA in the feces at 24 hour postinjection of [131 I ]L-HML-NGA and [125 I ]HML-IT-NGA.; details: in vivo; summary of the method: as §2
[18] = test system: Mus musculus; test: Biodistribution time for compound radioactivity after concomitant administration of compound and [125 I ]MIH-NGA in mice. It is expressed as % injected dose per liver. Values are mean(SD) of 5 animals for each experiment after 5 minutes; details: in vivo; summary of the method: as §1
[19] = test system: Mus musculus; test: The biodistribution time for [131 I ]L-HML-NGA radioactivity after concomitant administration of [131 I ]L-HML-NGA and [125 I ]D-HML-NGA in mice. It is expressed as percent injected dose per gram of blood tissue.; details: in vivo; summary of the method: as §1
[20] = test system: Mus musculus; test: The biodistribution time for [131 I ]L-HML-NGA radioactivity after concomitant administration of [[131 I ]L-HML-NGA and [125 I ]MPH-NGA in mice. It is expressed as percent injected dose per kidney.; details: in vivo; summary of the method: as §1
[21] = Cumulative radioactivity exerted by [131 I ]L-HML-NGA in the feces at 24 hour postinjection of [131 I ]L-HML-NGA and [125 I ]D-HML-NGA.; details: in vivo; summary of the method: as §2
[22] = Cumulative radioactivity exerted by [131 I ]L-HML-NGA in the feces at 24 hour postinjection of [131 I ]L-HML-NGA and [125 I ]MPH-NGA.; details: in vivo; summary of the method: as §2
[23] = test system: Mus musculus; test: The biodistribution time for [131 I ]L-HML-NGA radioactivity after concomitant administration of [131 I ]L-HML-NGA and [125 I ]MPH-NGA in mice. It is expressed as percent injected dose per intestine.; details: in vivo; summary of the method: as §1
[24] = test system: Mus musculus; test: The biodistribution time for [131 I ]L-HML-NGA radioactivity after concomitant administration of [131 I ]L-HML-NGA and [125 I ]D-HML-NGA in mice. It is expressed as percent injected dose per neck.; details: in vivo; summary of the method: as §1

N[C@@H](CS)C(=O)SC1CC(=O)N(CCCC[C@H](NC(=O)CNC(=O)c2cccc([131I])c2)C(=O)O)C1=O (some centres undefined)
Radioactivity [1]: 0.05% and 0.23% and 0.09% and 0.03% | Radioactivity [2]: 5.87% | Radioactivity [3]: 54.33% | Radioactivity [4]: 0.35% and 2.3% and 4.98% and 5.54% and 5.14% | Radioactivity [5]: 0.26% and 0.57% and 0.3% and 0.29% and 0.33% | Radioactivity [6]: 99.78% | Radioactivity [7]: 98.39% | Radioactivity [8]: 1.13% and 1.72% and 0.8% and 0.48% | Radioactivity [9]: 0.39% and 0.47% and 0.46% and 0.45% and 0.51% | Radioactivity [10]: 1.22% and 2.93% and 1.48% and 0.58% and 0.43% | Radioactivity [11]: 3.19% | Radioactivity [12]: 0.17% and 0.46% and 0.3% and 0.35% | Radioactivity [13]: 54.25% | Radioactivity [14]: 4.29% | Radioactivity [15]: 1.22% and 3.14% and 1.28% and 0.54% and 0.31% | Radioactivity [16]: 97.23% | Radioactivity [17]: 2.83% | Radioactivity [18]: 94.15% | Radioactivity [19]: 1.9% and 3.14% and 1.63% and 0.82% and 0.5% | Radioactivity [20]: 0.76% and 5.3% and 2.3% and 0.31% and 0.13% | Radioactivity [21]: 4.4% | Radioactivity [22]: 3.28% | Radioactivity [23]: 0.66% and 4.66% and 4.59% and 5.75% and 5.43% | Radioactivity [24]: 0.13% and 0.28% and 0.17% and 0.12% and 0.05%
